In ChEMBL document CHEMBL3804803, “Pyrrolopyrimidine Derivatives as Novel Inhibitors of Multidrug Resistance-Associated Protein 1 (MRP1, ABCC1)” (J Med Chem, 2016):

What was measured:
[1] = organism: Homo sapiens; assay: Inhibition of P-gp (unknown origin) at 10 uM after 30 mins by calcein AM accumulation assay
[2] = target: T1, BCRP (ABCG2) (Homo sapiens, UniProt Q9UNQ0); assay: Inhibition of BCRP (unknown origin) expressed in MDCK2 cells assessed as pheophorbide A accumulation at 10 uM preincubated for 20 mins measured after 120 mins by flow cytometry; assay type: cell-based, MDCK-II; conditions: MDCK2 cells expressing BCRP, probe pheophorbide A
T1 sequence (Q9UNQ0 whole entry): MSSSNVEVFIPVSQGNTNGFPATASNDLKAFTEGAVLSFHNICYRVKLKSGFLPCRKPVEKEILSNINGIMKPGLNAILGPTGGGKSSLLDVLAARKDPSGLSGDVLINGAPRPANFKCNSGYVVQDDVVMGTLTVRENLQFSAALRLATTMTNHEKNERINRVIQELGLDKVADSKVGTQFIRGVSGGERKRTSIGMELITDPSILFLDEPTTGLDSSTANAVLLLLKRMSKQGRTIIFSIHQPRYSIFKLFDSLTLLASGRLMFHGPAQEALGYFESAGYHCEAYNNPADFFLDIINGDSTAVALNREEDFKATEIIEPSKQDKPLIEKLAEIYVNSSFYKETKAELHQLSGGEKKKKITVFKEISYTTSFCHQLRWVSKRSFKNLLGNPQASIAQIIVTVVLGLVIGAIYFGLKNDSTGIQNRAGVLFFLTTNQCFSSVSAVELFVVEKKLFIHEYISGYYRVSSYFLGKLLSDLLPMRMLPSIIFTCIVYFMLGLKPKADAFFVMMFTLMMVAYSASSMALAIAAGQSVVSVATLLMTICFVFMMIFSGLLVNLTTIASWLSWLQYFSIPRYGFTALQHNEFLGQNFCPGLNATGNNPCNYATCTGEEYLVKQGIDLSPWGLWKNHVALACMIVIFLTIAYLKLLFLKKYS
Summary of the method: (§1)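 MDCK II BCRP cells (GFP detected in FL1 to monitor BCRP expression), about 45,000 per well. Preincubated 20 min at 37 °C, 5% CO2 with compound (1–100 µM solutions, 20 µL into 200 µL final volume). Pheophorbide A added (20 µL of 5 µM solution) for 120 min to reach steady state. Cells resuspended, then flow cytometry: 488 nm excitation, FL3 ≥670 nm. […] The four-parameter logistic top was constrained to Ko143; ≥3 experiments in duplicate.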

[3] = target: T2, Multidrug resistance-associated protein 1 (Homo sapiens, UniProt P33527); assay: Inhibition of MRP1 in human H69AR cells incubated for 20 mins measured every 60 seconds by calcein-AM accumulation assay
[4] = target: T2, Multidrug resistance-associated protein 1; assay: Inhibition of MRP1 in human H69AR cells assessed as daunorubicin accumulation preincubated for 15 mins measured after 180 mins by flow cytometry; assay type: cell-based
Summary of the method: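 H69 AR cells, about 60,000 per well in culture medium. Preincubated 15 min with compound diluted in unsupplemented medium, then daunorubicin added (20 µL of 30 µM solution). Held 180 min at 37 °C, 5% CO2, protected from light, to reach steady state. Cells resuspended; flow cytometry with 488 nm excitation, FL3 ≥670 nm. IC50 from four-parameter logistic with variable Hill slope; ≥3 independent experiments in duplicate.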

[5] = Inhibition of P-gp in human A2780/ADR cells after 30 mins by calcein AM accumulation assay; assay type: cell-based; conditions: 0.5 h
[6] = target: T3, Broad substrate specificity ATP-binding cassette transporter ABCG2 (Homo sapiens, UniProt Q9UNQ0); assay: Inhibition of BCRP (unknown origin) expressed in MDCK2 cells assessed as pheophorbide A accumulation preincubated for 20 mins measured after 120 mins by flow cytometry; assay type: cell-based, MDCK-II; summary of the method: as §1
T3 sequence (Q9UNQ0 whole entry): T1 sequence (Q9UNQ0 whole entry)

[7] = target: T2, Multidrug resistance-associated protein 1; assay: Inhibition of MRP1 in human H69AR cells incubated for 20 mins measured […] by calcein-AM accumulation assay; assay type: cell-based
Summary of the method: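 H69 AR cells, about 60,000 per well in Krebs-HEPES buffer pH 7.4. Incubated 20 min at 37 °C, 5% CO2 with compound (100 nM–100 µM solutions, 20 µL in 200 µL final volume). Calcein AM then added (20 µL of 3.125 µM). Fluorescence (ex 485/em 520 nm, 37 °C) read every 60 s. Slope between min 5 and 30 plotted against log concentration; four-parameter logistic fit; ≥3 experiments in duplicate.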

[8] = target: T2, Multidrug resistance-associated protein 1; conditions: h69ar, 72 h, 5 µM
[9] = target: T2, Multidrug resistance-associated protein 1; conditions: h69ar, 72 h, 1 µM
[10] = Cytotoxicity against human H69AR cells overexpressing MRP1 assessed as growth inhibition after 72 hrs by MTT assay; assay type: cell-based
Summary of the method: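 H69 AR cells, about 20,000 per well, exposed 72 h at 37 °C in humidified CO2 to test compound diluted in culture medium (100 nM to 100 µM solutions, 20 µL added to 180 µL cells). Then MTT (5 mg/mL, 20 µL) for 1 h, formazan taken up in DMSO, absorbance 570 nm minus 690 nm. Plain medium set 100% viability, 10% DMSO 0%. GI50 from variable-slope nonlinear fit; ≥3 independent experiments in duplicate.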

[11] = target: T2, Multidrug resistance-associated protein 1; conditions: h69ar, 72 h, 10 µM
[12] = Cytotoxicity against human H69AR cells overexpressing MRP1 assessed as reduction in cell viability at 10 uM after 72 hrs by MTT assay; assay type: cell-based; conditions: for Activity: h69ar, 72 h, 10 µM
Summary of the method: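 H69 AR cells, about 20,000 per well, 72 h at 37 °C in humidified CO2 with compound at 10 µM. MTT (5 mg/mL, 20 µL) added for 1 h, then DMSO solubilization and absorbance 570 nm with 690 nm background. Viability scaled between plain medium (100%) and 10% DMSO (0%). ≥3 independent experiments in duplicate.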

[13] = target: T2, Multidrug resistance-associated protein 1; assay: Inhibition of MRP1 in daunorubicin resistant human H69AR cells assessed as potentiation of daunorubicin-induced growth inhibition at 1 to 10 uM after 72 hrs by MTT assay relative to control; assay type: cell-based

T2 sequence (P33527 whole entry): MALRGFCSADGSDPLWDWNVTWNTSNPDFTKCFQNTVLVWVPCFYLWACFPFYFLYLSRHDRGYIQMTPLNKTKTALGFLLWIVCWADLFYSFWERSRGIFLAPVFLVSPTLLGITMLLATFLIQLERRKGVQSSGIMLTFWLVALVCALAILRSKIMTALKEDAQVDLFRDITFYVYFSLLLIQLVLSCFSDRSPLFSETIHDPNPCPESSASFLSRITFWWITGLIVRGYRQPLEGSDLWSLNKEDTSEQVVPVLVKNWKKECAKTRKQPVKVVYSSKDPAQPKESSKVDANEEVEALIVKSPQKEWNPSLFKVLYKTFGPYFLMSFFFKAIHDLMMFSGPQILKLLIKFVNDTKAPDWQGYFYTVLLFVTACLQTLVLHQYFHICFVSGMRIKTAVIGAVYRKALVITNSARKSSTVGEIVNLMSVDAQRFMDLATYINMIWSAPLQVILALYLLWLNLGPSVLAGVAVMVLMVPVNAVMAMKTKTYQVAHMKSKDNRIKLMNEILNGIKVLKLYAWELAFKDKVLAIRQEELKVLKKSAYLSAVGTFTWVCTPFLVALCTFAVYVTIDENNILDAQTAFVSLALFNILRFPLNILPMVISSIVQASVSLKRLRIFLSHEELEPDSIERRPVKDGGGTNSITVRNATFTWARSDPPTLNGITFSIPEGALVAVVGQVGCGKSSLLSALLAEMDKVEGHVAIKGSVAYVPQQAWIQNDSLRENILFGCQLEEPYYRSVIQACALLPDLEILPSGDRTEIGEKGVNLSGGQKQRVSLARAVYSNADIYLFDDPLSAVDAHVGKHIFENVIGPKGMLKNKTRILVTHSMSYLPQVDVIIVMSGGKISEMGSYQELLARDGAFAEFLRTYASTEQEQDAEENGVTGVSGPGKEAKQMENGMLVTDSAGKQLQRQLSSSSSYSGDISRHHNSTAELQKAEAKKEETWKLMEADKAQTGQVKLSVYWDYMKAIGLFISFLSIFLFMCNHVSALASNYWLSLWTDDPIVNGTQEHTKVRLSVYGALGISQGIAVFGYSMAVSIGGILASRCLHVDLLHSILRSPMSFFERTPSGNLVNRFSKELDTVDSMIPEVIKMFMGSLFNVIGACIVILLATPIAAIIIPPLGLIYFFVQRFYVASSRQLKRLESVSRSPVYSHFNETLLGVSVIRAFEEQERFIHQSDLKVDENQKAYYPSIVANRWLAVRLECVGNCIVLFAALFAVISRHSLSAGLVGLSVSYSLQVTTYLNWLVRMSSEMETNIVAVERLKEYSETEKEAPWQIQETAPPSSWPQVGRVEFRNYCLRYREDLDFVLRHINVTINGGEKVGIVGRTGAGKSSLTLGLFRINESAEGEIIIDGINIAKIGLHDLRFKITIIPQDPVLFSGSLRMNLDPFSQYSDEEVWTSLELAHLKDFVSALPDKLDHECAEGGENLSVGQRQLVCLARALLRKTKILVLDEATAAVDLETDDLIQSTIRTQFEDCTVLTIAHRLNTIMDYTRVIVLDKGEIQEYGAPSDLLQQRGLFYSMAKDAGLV

| SMILES | inhibition [1] [%] | inhibition at 2 h, 10 µM [2] [%] | IC50 [3] [nM] | IC50 [4] [nM] | IC50 [5] [nM] | IC50 [6] [nM] | IC50 [7] [nM] | GI50 [8] [nM] | GI50 [9] [nM] | GI50 at 72 h [10] [nM] | GI50 [11] [nM] | Activity [12] | cytotoxicity at 72 h, 10 µM ([12]; H69AR cells overexpressing MRP1, read-out: INH) [%] | fold change (FC) [13] |
| --- | --- | --- | --- | --- | --- | --- | --- | --- | --- | --- | --- | --- | --- | --- |
| N#Cc1cn(-c2ccccc2)c2c(N3CCN(Cc4ccccc4)CC3)ncnc12 | > 25 | < 25 | 1220 | 866 | – | – | – | – | – | – | – | – | – | – |
| N#Cc1cn(CCc2ccccc2)c2c(N3CCN(Cc4ccccc4)CC3)ncnc12 | > 25 | < 25 | 910 | 983 | – | – | – | – | – | – | – | – | – | – |
| N#Cc1cn(Cc2ccccc2)c2c(N3CCN(CCc4ccccc4)CC3)ncnc12 | > 25 | < 25 | 1000 | 623 | 10600 | – | – | – | – | – | – | – | – | – |
| N#Cc1c2n(c3c(N4CCN(c5ccccc5)CC4)ncnc13)CCCC2 | > 25 | > 25 | 2560 | 2900 | – | 5910 | – | – | – | – | – | – | – | – |
| N#Cc1cn(CCc2ccccc2)c2c(N3CCN(CCc4ccccc4)CC3)ncnc12 | > 25 | < 25 | 1020 | 1120 | 32500 | – | – | – | – | – | – | – | – | – |
| N#Cc1cn(CCCc2ccccc2)c2c(N3CCN(CCc4ccccc4)CC3)ncnc12 | > 25 | < 25 | 956 | 586 | – | – | – | – | – | – | – | – | – | – |
| N#Cc1c2n(c3c(NCc4ccccc4)ncnc13)CCCC2 | > 25 | > 25 | 14200 | 8800 | – | 15800 | – | – | – | – | – | – | – | – |
| N#Cc1c2n(c3c(NCCc4ccccc4)ncnc13)CCCC2 | > 25 | > 25 | 8370 | 4980 | – | – | – | – | – | – | – | – | – | – |
| N#Cc1c2n(c3c(N4CCN(C(c5ccccc5)c5ccccc5)CC4)ncnc13)CCCCC2 | > 25 | > 25 | – | 1010 | 28600 | 8710 | 1950 | – | – | – | – | – | – | – |
| Cn1cc(C#N)c2ncnc(N3CCN(CCc4ccccc4)CC3)c21 | > 25 | < 25 | 714 | 700 | – | – | – | – | – | – | – | – | – | – |
| CCn1cc(C#N)c2ncnc(N3CCN(CCc4ccccc4)CC3)c21 | > 25 | < 25 | 1060 | 789 | – | – | – | – | – | – | – | – | – | – |
| N#Cc1cn(CCCc2ccccc2)c2c(N3CCN(Cc4ccccc4)CC3)ncnc12 | > 25 | < 25 | 3150 | 2360 | – | – | – | – | – | – | – | – | – | – |
| CN1CCN(c2ncnc3c(C#N)c4n(c23)CCCC4)CC1 | > 25 | > 25 | 5060 | 2870 | – | 4250 | – | – | – | – | – | – | – | – |
| N#Cc1c2n(c3c(NCCCc4ccccc4)ncnc13)CCCC2 | > 25 | > 25 | 2500 | 2840 | – | 6070 | – | 751 | 2410 | 132000 | 450 | Non-toxic | – | – |
| N#Cc1c2n(c3c(N4CCNCC4)ncnc13)CCCC2 | > 25 | > 25 | 27300 | 10800 | – | – | – | 2480 | 2940 | 60600 | 1830 | Non-toxic | – | – |
| N#Cc1c2n(c3c(N4CCN(c5ccccc5)CC4)ncnc13)CCCCC2 | > 25 | > 25 | – | 15100 | – | – | 8980 | – | – | – | – | – | – | – |
| CC(C)n1cc(C#N)c2ncnc(N3CCN(CCc4ccccc4)CC3)c21 | > 25 | < 25 | 821 | 1240 | – | – | – | – | – | – | – | – | – | – |
| N#Cc1c2n(c3c(Nc4ccccc4)ncnc13)CCCC2 | > 25 | > 25 | 14200 | 9410 | – | 7680 | – | – | – | – | – | – | – | – |
| N#Cc1cn(Cc2ccccc2)c2c(N3CCN(Cc4ccccc4)CC3)ncnc12 | > 25 | < 25 | 2770 | 876 | – | – | – | – | – | – | – | – | – | – |
| CCCn1cc(C#N)c2ncnc(N3CCN(CCc4ccccc4)CC3)c21 | > 25 | < 25 | 543 | 418 | 41900 | – | – | – | – | – | – | – | – | – |
| N#Cc1c2n(c3c(N4CCN(Cc5ccccc5)CC4)ncnc13)CCCC2 | > 25 | > 25 | 671 | 636 | 32300 | 8240 | – | – | – | – | – | – | – | – |
| N#Cc1cn(-c2ccccc2)c2c(N3CCN(CCc4ccccc4)CC3)ncnc12 | > 25 | < 25 | 750 | 340 | 6820 | – | – | – | – | 23600 | – | – | 40 | – |
| N#Cc1c2n(c3c(N4CCN(C(c5ccccc5)c5ccccc5)CC4)ncnc13)CCCC2 | > 25 | > 25 | 1620 | 1070 | – | 14300 | – | – | – | – | – | – | – | – |
| N#Cc1cn(C2CC2)c2c(N3CCN(CCc4ccccc4)CC3)ncnc12 | > 25 | < 25 | 247 | 200 | – | – | – | – | – | 36000 | – | Non-toxic | – | 10 |
| N#Cc1c2n(c3c(N4CCN(CCc5ccccc5)CC4)ncnc13)CCCCC2 | > 25 | > 25 | – | 643 | 19200 | 9940 | 833 | – | – | 79800 | – | Non-toxic | – | – |
| N#Cc1c2n(c3c(N4CCN(CCc5ccccc5)CC4)ncnc13)CCCC2 | > 25 | > 25 | 370 | 197 | 18800 | 8190 | – | – | – | 39900 | – | Non-toxic | – | – |
